The values that follow come from ChEMBL document CHEMBL1909519, “L-Proline anchored multicomponent synthesis of novel pyrido[2,3-a]carbazoles; investigation of in vitro antimicrobial, antioxidant, cytotoxicity and structure activity relationship studies” (Eur J Med Chem, 2011).

The subject of assay [1] is Radical scavenging activity. In words: Antioxidant activity assessed as DPPH radical scavenging activity after 30 mins by micro plate reader. Format: functional. In a few lines:
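DPPH assay: various compound concentrations brought to volume with ethanol, mixed with 0.1 mM ethanolic DPPH alongside vitamin C standard; shaken 30 min at 24 °C, absorbance read at 517 nm; concentration giving 50% decrease determined.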

Assay [2] has as its system Staphylococcus aureus. Kind of assay: Antibacterial activity against Staphylococcus aureus after 24 hrs by agar disk diffusion assay. It is filed as functional. In a few lines: (§1)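 Agar well diffusion on nutrient agar against Gram-positive clinical isolates (PSG Hospital, Coimbatore). Compounds in DMSO tested at 0 (control), 25, 50, 75, 100; DMSO as solvent and negative control; ciprofloxacin ([…]) as positive control. Plates incubated 37 ± 2 °C, 24 h; zone of inhibition diameter read in mm.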

Assay [3] has as its system Enterococcus faecalis. In words: Antibacterial activity against Enterococcus faecalis after 24 hrs by agar disk diffusion assay. It is filed as functional. In a few lines: as §1
Assay [4] deals with Escherichia coli. Kind of assay: Antibacterial activity against Escherichia coli at 25 ug/ml after 24 hrs by agar disk diffusion assay. It is filed as functional. Particulars: read-out: DIZ; call rule not given here. An outline of the steps: (§2)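 Gram-negative clinical isolates (PSG Hospital, Coimbatore) tested by agar well diffusion on nutrient agar. Compounds dissolved in DMSO at 0 (control), 25, 50, 75, 100; DMSO was the negative control and ciprofloxacin ([…]) the positive control. Incubation 37 ± 2 °C for 24 h, then inhibition zone diameter measured in mm.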

Assay [5] relates to Staphylococcus aureus. In words: Antibacterial activity against Staphylococcus aureus at 25 ug/ml after 24 hrs by agar disk diffusion assay. It is filed as functional. The note with it: read-out: DIZ. An outline of the steps: as §1
The test system of assay [6] is B16-F10. Kind of assay: Cytotoxicity against mouse B16F10 cells after 48 hrs by SRB assay. Format: functional, cell-based. Particulars: B16-F10, 48 h. An outline of the steps: (§3)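 Cells in RPMI-1640 with 10% heat-inactivated FBS, 1 mM NaHCO3, 2 mM L-glutamine, 37 °C, 5% CO2; seeded (B16F10 5 × 10⁴ cells/mL, others 1 × 10⁵ cells/mL), 24 h, then compounds in DMSO at 1.56–50 for 48 h, triplicate wells. TCA fixation, SRB staining 30 min, tris extraction, OD 520 nm; IC50 by linear regression, mean ± SD of three independent experiments; cisplatin positive control.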

Assay [7] relates to Klebsiella pneumoniae. In words: Antibacterial activity against Klebsiella pneumoniae at 25 ug/ml after 24 hrs by agar disk diffusion assay. It is filed as functional. Particulars: read-out: DIZ. In a few lines: as §2
Assay [8] has as its system Candida albicans. In words: Antifungal activity against Candida albicans at 25 ug/ml after 48 hrs by agar disk diffusion assay. Particulars: read-out: DIZ. Format: functional. In a few lines:
(§4)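 Fungal isolates (PSG Hospital, Coimbatore) grown on Sabouraud dextrose agar; agar well diffusion with compounds in DMSO at 0 (control), 25, 50, 75, 100. DMSO negative control, fluconazole ([…]) positive control. Plates held 28 ± 2 °C for 48 h; zone of inhibition diameter recorded in mm.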

The test system of assay [9] is Aspergillus niger. In words: Antifungal activity against Aspergillus niger at 25 ug/ml after 48 hrs by agar disk diffusion assay. It is filed as functional. The note with it: read-out: DIZ. In a few lines: as §4
For assay [10], the system named is Candida albicans. In words: Antifungal activity against Candida albicans after 48 hrs by agar disk diffusion assay. Format: functional. An outline of the steps:
as §4

Assay [11] has as its system Aspergillus niger. In words: Antifungal activity against Aspergillus niger after 48 hrs by agar disk diffusion assay. Format: functional. In a few lines:
as §4

Assay [12] has as its system A549. Kind of assay: Cytotoxicity against human A549 cells after 48 hrs by SRB assay. Format: functional, cell-based. The note with it: A549, 48 h. In a few lines:
as §3

Assay [13] has as its system Klebsiella pneumoniae. Kind of assay: Antibacterial activity against Klebsiella pneumoniae after 24 hrs by agar disk diffusion assay. Format: functional. An outline of the steps:
as §2

In assay [14] the test system is Enterococcus faecalis. In words: Antibacterial activity against Enterococcus faecalis at 25 ug/ml after 24 hrs by agar disk diffusion assay. It is filed as functional. Particulars: read-out: DIZ. In a few lines: as §1
Assay [15] has as its system Escherichia coli. Kind of assay: Antibacterial activity against Escherichia coli after 24 hrs by agar disk diffusion assay. It is filed as functional. An outline of the steps: as §2
The test system of assay [16] is HCT-15. In words: Cytotoxicity against human HCT15 cells after 48 hrs by SRB assay. It is filed as functional, cell-based. The note with it: HCT-15, 48 h. In a few lines: as §3
Assay [17] is described as follows: Cytotoxicity against human SK-MEL-12 cells after 48 hrs by SRB assay. Format: functional, cell-based. In a few lines: as §3
A further assay relates to SK-OV-3. Kind of assay: Cytotoxicity against human SKOV3 cells up to 50 ug/ml after 48 hrs by SRB assay. It is filed as functional, cell-based. An outline of the steps: as §3
The nature of assay [18]: Cytotoxicity against human SK-MEL-12 cells up to 50 ug/ml after 48 hrs by SRB assay. It is filed as functional, cell-based. An outline of the steps: as §3
In assay [19] the test system is B16-F10. Kind of assay: Ratio of cisplatin IC50 to compound IC50 for mouse B16F10. It is filed as functional.
For assay [20], the system named is Candida albicans. In words: Antifungal activity against Candida albicans at 50 ug/ml after 48 hrs by agar disk diffusion assay. It is filed as functional. The note with it: read-out: DIZ. In a few lines:
as §4

Assay [21] has as its system Staphylococcus aureus. In words: Antibacterial activity against Staphylococcus aureus at 50 ug/ml after 24 hrs by agar disk diffusion assay. Format: functional. The note with it: read-out: DIZ. In a few lines:
as §1

In assay [22] the test system is Klebsiella pneumoniae. Kind of assay: Antibacterial activity against Klebsiella pneumoniae at 50 ug/ml after 24 hrs by agar disk diffusion assay. Particulars: read-out: DIZ. Format: functional. In a few lines:
as §2

For assay [23], the system named is Enterococcus faecalis. Kind of assay: Antibacterial activity against Enterococcus faecalis at 50 ug/ml after 24 hrs by agar disk diffusion assay. Particulars: read-out: DIZ. It is filed as functional. In a few lines: as §1
Assay [24] deals with Aspergillus niger. Kind of assay: Antifungal activity against Aspergillus niger at 50 ug/ml after 48 hrs by agar disk diffusion assay. It is filed as functional. Particulars: read-out: DIZ. In a few lines:
as §4

The subject of assay [25] is Escherichia coli. In words: Antibacterial activity against Escherichia coli at 50 ug/ml after 24 hrs by agar disk diffusion assay. The note with it: read-out: DIZ. Format: functional. In a few lines: as §2
Assay [26] concerns HCT-15. Kind of assay: Cytotoxicity against human HCT15 cells up to 50 ug/ml after 48 hrs by SRB assay. Format: functional, cell-based. In a few lines:
as §3

In assay [27] the test system is B16-F10. Kind of assay: Cytotoxicity against mouse B16F10 cells up to 50 ug/ml after 48 hrs by SRB assay. It is filed as functional, cell-based. In a few lines: as §3
For assay [28], the system named is A549. In words: Cytotoxicity against human A549 cells up to 50 ug/ml after 48 hrs by SRB assay. Format: functional, cell-based. In a few lines: as §3

In brackets after ≈: the same amount, converted by molar mass. A value given as a limit tells only on which side of the number the result lay.

For `O=C1O[C@H]([C@@H](O)CO)C(O)=C1O` [ASCORBIC ACID], the IC50 in [1] was found to be 45.94 µg/mL (≈ 261 µM).
In the case of `CCOC(=O)c1c(N)nc2c(c1-c1cccs1)CCc1c-2[nH]c2ccc(C)cc12`, the MIC against Staphylococcus aureus [2] came to 25 µg/mL (≈ 62 µM); against Enterococcus faecalis [3] it was 25 µg/mL (≈ 62 µM); with Candida albicans [10] it was 75 µg/mL (≈ 186 µM); against Aspergillus niger [11] it was 75 µg/mL (≈ 186 µM); in the assay on Klebsiella pneumoniae [13] it was 25 µg/mL (≈ 62 µM); with Escherichia coli [15], 25 µg/mL (≈ 62 µM). The zone of inhibition at 25 µg/mL came out at 26 mm with Escherichia coli [4]; 27 mm in the assay on Staphylococcus aureus [5]; 29 mm with Klebsiella pneumoniae [7]; 18 mm in the assay on Candida albicans [8]; 17 mm in the assay on Aspergillus niger [9]; 28 mm with Enterococcus faecalis [14]. The IC50 in the assay with B16-F10 [6] was 19.4 µg/mL (≈ 48 µM); in the assay on A549 [12] it was 23.4 µg/mL (≈ 58 µM); in assay [1], 244.85 µg/mL (≈ 607 µM); in the assay with HCT-15 [16], 22.5 µg/mL (≈ 55.8 µM); in assay [17] it was 48.2 µg/mL (≈ 119 µM); in the assay with SK-OV-3 it was “Not Active”.
Take `Cc1ccc2[nH]c3c(c2c1)CCc1c-3nc(N)c(C#N)c1-c1ccc(Br)cc1`: the MIC was 25 µg/mL (≈ 58.2 µM) against Staphylococcus aureus [2]; 25 µg/mL (≈ 58.2 µM) in the assay on Enterococcus faecalis [3]; more than 100 µg/mL in the assay with Candida albicans [10]; more than 100 µg/mL against Aspergillus niger [11]; 25 µg/mL (≈ 58.2 µM) in the assay with Klebsiella pneumoniae [13]; 25 µg/mL (≈ 58.2 µM) in the assay on Escherichia coli [15]. The IC50 result in assay [18] is “Not Active”; with B16-F10 [6] it was 2.84 µg/mL (≈ 6.62 µM); in the assay with A549 [12], 35 µg/mL (≈ 81.5 µM); in assay [1] it was 140.21 µg/mL (≈ 327 µM); in the assay on HCT-15 [16] it was 11 µg/mL (≈ 25.7 µM); in the assay on SK-OV-3, “Not Active”. For the same compound, the zone of inhibition at 25 µg/mL with Escherichia coli [4] was 22 mm; with Staphylococcus aureus [5], 24 mm; in the assay with Klebsiella pneumoniae [7], 25 mm; with Candida albicans [8], 7 mm; in the assay on Aspergillus niger [9], 6 mm; in the assay with Enterococcus faecalis [14], 23 mm. In addition, the “Ratio IC50” value in the assay with B16-F10 [19] worked out at 2.
With `CCOC(=O)c1c(N)nc2c(c1-c1cccnc1)CCc1c-2[nH]c2ccc(C)cc12`, the MIC was 50 µg/mL (≈ 125 µM) with Staphylococcus aureus [2]; 50 µg/mL (≈ 125 µM) in the assay on Enterococcus faecalis [3]; more than 100 µg/mL in the assay with Candida albicans [10]; more than 100 µg/mL with Aspergillus niger [11]; 50 µg/mL (≈ 125 µM) against Klebsiella pneumoniae [13]; 50 µg/mL (≈ 125 µM) against Escherichia coli [15]. The zone of inhibition at 50 µg/mL in the assay on Candida albicans [20] worked out at 9 mm; in the assay with Staphylococcus aureus [21], 19 mm; in the assay on Klebsiella pneumoniae [22], 21 mm; in the assay on Enterococcus faecalis [23], 17 mm; with Aspergillus niger [24], 4 mm; in the assay on Escherichia coli [25] it was 20 mm. Further, the concentration for half-maximal inhibition (IC50) was 29.4 µg/mL (≈ 73.8 µM) with B16-F10 [6]; 43.7 µg/mL (≈ 110 µM) in the assay on A549 [12]; 210.34 µg/mL (≈ 528 µM) in assay [1]; 33.8 µg/mL (≈ 84.8 µM) in the assay with HCT-15 [16]; 24.9 µg/mL (≈ 62.5 µM) in [17]; “Not Active” with SK-OV-3.
`CCOC(=O)c1c(N)nc2c(c1-c1ccc(Br)cc1)CCc1c-2[nH]c2ccc(C)cc12`: the MIC with Staphylococcus aureus [2] is 25 µg/mL (≈ 52.5 µM); against Enterococcus faecalis [3], 25 µg/mL (≈ 52.5 µM); in the assay with Candida albicans [10] it was more than 100 µg/mL; against Aspergillus niger [11] it was more than 100 µg/mL; against Klebsiella pneumoniae [13], 25 µg/mL (≈ 52.5 µM); in the assay with Escherichia coli [15] it was 25 µg/mL (≈ 52.5 µM). Besides, the IC50 result was “Not Active” in [18]; “Not Active” in the assay with HCT-15 [26]; “Not Active” with B16-F10 [27]; “Not Active” in the assay with A549 [28]; 214.77 µg/mL (≈ 451 µM) in assay [1]; “Not Active” in the assay on SK-OV-3. Also, the zone of inhibition at 25 µg/mL is 21 mm in the assay with Escherichia coli [4]; 23 mm with Staphylococcus aureus [5]; 25 mm in the assay on Klebsiella pneumoniae [7]; 7 mm with Candida albicans [8]; 5 mm in the assay with Aspergillus niger [9]; 22 mm with Enterococcus faecalis [14].
